Laboratory results reported in ChEMBL document CHEMBL1147651, “Orally active 1,2,4-trioxanes: synthesis and antimalarial assessment of a new series of 9-functionalized 3-(1-arylvinyl)-1,2,5-trioxaspiro[5.5]undecanes against multi-drug-resistant plasmodium yoelii nigeriensis in mice” (2006).

Assays:
Type in all cases: functional
[1] = tested on: Plasmodium yoelii nigeriensis; assay: Antimalarial activity against multidrug-resistant Plasmodium yoelii nigeriensis in mice (Mus musculus) at 96 mg/kg/day peroral dose after 4 days; conditions: route oral
How it was run: (§1)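 Colony-bred Swiss mice (25 ± 1 g) were given 1 × 10⁶ parasitized RBC on day 0. Groups of five were dosed orally from day 0 to 3 in two divided doses daily, 0.1 mL per dose, in groundnut oil (hemisuccinates in 5% NaHCO₃). Parasitemia was read from thin blood smears on days 4–28. % suppression = [(C − T)/C] × 100 against untreated controls. β-Arteether served as positive control.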

[2] = tested on: Plasmodium yoelii nigeriensis; assay: Antimalarial activity against multidrug-resistant Plasmodium yoelii nigeriensis in mice (Mus musculus) at 30 mg/kg/day peroral dose after 4 days; conditions: route oral
[3] = tested on: Plasmodium yoelii nigeriensis; assay: Antimalarial activity against multidrug-resistant Plasmodium yoelii nigeriensis in mice (Mus musculus) at 100 mg/kg/day peroral dose after 4 days; conditions: route oral
[4] = tested on: Plasmodium yoelii nigeriensis; assay: Antimalarial activity against multidrug-resistant Plasmodium yoelii nigeriensis in mice (Mus musculus) at 48 mg/kg/day peroral dose over 4 days; conditions: route oral; how it was run: as §1
[5] = tested on: Plasmodium yoelii nigeriensis; assay: Antimalarial activity against multidrug-resistant Plasmodium yoelii nigeriensis in mice (Mus musculus) at 24 mg/kg/day peroral dose after 4 days; conditions: route oral; how it was run: as §1
Mus musculus = assay: Survival of mouse at 48 mg/kg/day, po after 28 days
How it was run: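 Swiss mice (25 ± 1 g) were infected with 1 × 10⁶ parasitized RBC on day 0. Five mice per dose were treated orally on days 0–3, twice daily, in groundnut oil or 5% NaHCO₃. Parasitemia was followed by thin smears to day 28. Protection is the percentage of treated mice surviving beyond day 28. β-Arteether served as positive control.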

SMILES | Activity [1] [%] | further results
C=C(c1ccc2ccccc2c1)C1COC2(CCC(=C(C)C(=O)OCC)CC2)OO1 (centres undefined) | 97 | 
OC(c1cc(C(F)(F)F)nc2c(C(F)(F)F)cccc12)C1CCCCN1 (centres undefined) [MEFLOQUINE] |  | Activity [2]: 100%; Activity [3]: 100%
C=C(c1ccccc1)C1COC2(CCC(O)CC2)OO1 (centres undefined) | 78 | 
C=C(c1ccc(-c2ccccc2)cc1)C1COC2(CCC(O)CC2)OO1 (centres undefined) | 91 | 
C=C(c1ccccc1)C1COC2(CCC(OC(=O)CCC(=O)O)CC2)OO1 (centres undefined) | 82 | 
C=C(c1ccccc1)C1COC2(CCC(O)(CC(=O)OCC)CC2)OO1 (stereo in doubt; 24b) | 37 | 
C=C(c1ccccc1)C1COC2(CCC(=C(C)C(=O)OCC)CC2)OO1 (centres undefined) | 39 | 
C=C(c1ccc(-c2ccccc2)cc1)C1COC2(CCC(=CC(=O)OCC)CC2)OO1 (centres undefined) | 100 | Activity [4]: 93%
C=C(c1ccc(C)cc1)C1COC2(CCC(=O)CC2)OO1 (centres undefined) | 7 | 
C=C(c1ccc(C)cc1)C1COC2(CCC(OC(=O)CCC(=O)O)CC2)OO1 (centres undefined) | 97 | 
C=C(c1ccc2ccccc2c1)C1COC2(CCC(=CC(=O)OCC)CC2)OO1 (centres undefined) | 100 | Activity [5]: 100%; Activity [4]: 100%
C=C(c1ccc(C)cc1)C1COC2(CCC(O)CC2)OO1 (centres undefined) | 37 | 
CCCCN(CCCC)CCC(O)c1cc2c(Cl)cc(Cl)cc2c2cc(C(F)(F)F)ccc12 (centres undefined) [HALOFANTRINE] |  | Activity [2]: 100%; Activity [3]: 100%
C=C(c1ccc(-c2ccccc2)cc1)C1COC2(CCC(O)(CC(=O)OCC)CC2)OO1 (stereo in doubt; 25a) | 93 | 
C=C(c1ccc(Cl)cc1)C1COC2(CCC(=CC(=O)OCC)CC2)OO1 (centres undefined) | 100 | Activity [5]: 100%; Activity [4]: 100%
C=C(c1ccccc1)C1COC2(CCC(O)(c3ccccc3)CC2)OO1 (centres undefined) | 95 | 
C=C(c1ccc(-c2ccccc2)cc1)C1COC2(CCC(OC(=O)CCC(=O)O)CC2)OO1 (centres undefined) | 99 | 
C=C(c1ccc2ccccc2c1)C1COC2(CCC(=O)CC2)OO1 (centres undefined) | 15 | 
C=C(c1ccc(Cl)cc1)C1COC2(CCC(O)CC2)OO1 (centres undefined) | 74 | 
C=C(c1ccccc1)C1COC2(CCC(C)(O)CC2)OO1 (centres undefined) | 92 | 
C=C(c1ccccc1)C1COC2(CCC(O)(CC(=O)OCC)CC2)OO1 (stereo in doubt; 24a) | 87 | 

SMILES | Activity [1] [%] | further results
C=C(c1ccc(OC)cc1)C1COC2(CCC(=CC(=O)OCC)CC2)OO1 (centres undefined) | 100 | Activity (Mus musculus): 40%; Activity [4]: 100%
C=C(c1ccc(OC)cc1)C1COC2(CCC(=C(C)C(=O)OCC)CC2)OO1 (centres undefined) | 18 | 
C=C(c1ccc(Cl)cc1)C1COC2(CCC(O)(CC(=O)OCC)CC2)OO1 (stereo in doubt; 26a) | 31 | 
C=C(c1ccc(C)cc1)C1COC2(CCC(=C(C)C(=O)OCC)CC2)OO1 (centres undefined) | 100 | 
C=C(c1ccc(Cl)cc1)C1COC2(CCC(=C(C)C(=O)OCC)CC2)OO1 (centres undefined) | 87 | 
CCO[C@H]1O[C@@H]2O[C@@]3(C)CC[C@H]4[C@H](C)CC[C@@H]([C@H]1C)[C@@]24OO3 [ARTEMOTIL] |  | Activity [5]: 100%; Activity [4]: 100%
C=C(c1ccc(OC)cc1)C1COC2(CCC(=O)CC2)OO1 (centres undefined) | 32 | 
C=C(c1ccc(Cl)cc1)C1COC2(CCC(O)(CC(=O)OCC)CC2)OO1 (stereo in doubt; 26b) | 74 | 
C=C(c1ccccc1)C1COC2(CCC(=CC(=O)OCC)CC2)OO1 (centres undefined) | 100 | Activity [5]: 99%; Activity [4]: 100%
C=C(c1ccc(C2CCCCC2)cc1)C1COC2(CCC(=O)CC2)OO1 (centres undefined) | 100 | 
C=C(c1ccc(-c2ccccc2)cc1)C1COC2(CCC(=C(C)C(=O)OCC)CC2)OO1 (centres undefined) | 100 | Activity [4]: 100%
CCN(CC)CCCC(C)Nc1ccnc2cc(Cl)ccc12 (centres undefined) [CHLOROQUINE] |  | Activity [2]: 100%; Activity [3]: 100%
C=C(c1ccc(-c2ccccc2)cc1)C1COC2(CCC(=O)CC2)OO1 (centres undefined) | 92 | 
C=C(c1ccc(C)cc1)C1COC2(CCC(=CC(=O)OCC)CC2)OO1 (centres undefined) | 100 | Activity [5]: 100%; Activity [4]: 100%
C=C(c1ccc(Cl)cc1)C1COC2(CCC(=O)CC2)OO1 (centres undefined) | 18 | 
C=C(c1ccc(C2CCCCC2)cc1)C1COC2(CCC(=C(C)C(=O)OCC)CC2)OO1 (centres undefined) | 100 | 
C=C(c1ccccc1)C1COC2(CCC(=O)CC2)OO1 (centres undefined) | 7 | 
C=C(c1ccc(C2CCCCC2)cc1)C1COC2(CCC(=CC(=O)OCC)CC2)OO1 (centres undefined) | 100 | Activity (Mus musculus): 40%; Activity [4]: 100%
C=C(c1ccc(Cl)cc1)C1COC2(CCC(OC(=O)CCC(=O)O)CC2)OO1 (centres undefined) | 39 | 
C=C(c1ccc(-c2ccccc2)cc1)C1COC2(CCC(O)(CC(=O)OCC)CC2)OO1 (stereo in doubt; 25b) | 97 | 
